Laboratory results from ChEMBL document CHEMBL3804758, “Click-based synthesis and antitubercular evaluation of novel dibenzo[b,d]thiophene-1,2,3-triazoles with piperidine, piperazine, morpholine and thiomorpholine appendages” (Bioorg Med Chem Lett, 2016).
In brackets after ≈: the same amount, converted by molar mass.

Tested on: Mycobacterium tuberculosis
Assay: Antimycobacterial activity against Mycobacterium tuberculosis H37Rv ATCC 27294 after 28 days by agar dilution technique
Format: functional
Details: H37Rv ATCC 27294, 672 h
How it was run: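 Agar dilution in Middlebrook 7H11 with OADC supplement. Two-fold serial dilutions from 50.0 down to 0.4 µg/mL were incorporated into the agar. Inoculum of H37Rv came from fresh 7H11/OADC slants, suspended in saline diluted to […]. 5 μL was spotted per tube, incubated at 37 °C and read after 28 days. MIC was the lowest concentration giving complete growth inhibition, done in triplicate.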

SMILES	MIC [µg/mL]
Cc1ccc(-c2cn(C(CN3CCNCC3)c3ccc4sc5ccccc5c4c3)nn2)cc1 (stereo not drawn)	6.25 (≈ 13.8 µM)
CCCCc1cn(C(CN2CCNCC2)c2ccc3sc4ccccc4c3c2)nn1 (stereo not drawn)	12.5 (≈ 29.8 µM)
c1ccc(-c2cn(C(CN3CCNCC3)c3ccc4sc5ccccc5c4c3)nn2)cc1 (stereo not drawn)	12.5 (≈ 28.4 µM)
O=[N+]([O-])c1ccc(-c2cn(C(CN3CCCCC3)c3ccc4sc5ccccc5c4c3)nn2)cc1 (stereo not drawn)	50 (≈ 103 µM)
Cc1ccc(-c2cn(C(CN3CCCCC3)c3ccc4sc5ccccc5c4c3)nn2)cc1 (stereo not drawn)	50 (≈ 110 µM)
Fc1ccc(-c2cn(C(CN3CCNCC3)c3ccc4sc5ccccc5c4c3)nn2)c(Cl)c1 (stereo not drawn)	1.56 (≈ 3.17 µM)
Cc1ccc(-c2cn(C(CN3CCN(CCO)CC3)c3ccc4sc5ccccc5c4c3)nn2)cc1 (stereo not drawn)	50 (≈ 100 µM)
CCCCc1cn(C(CN2CCN(CCO)CC2)c2ccc3sc4ccccc4c3c2)nn1 (stereo not drawn)	6.25 (≈ 13.5 µM)
CC(C)(C)c1ccc(-c2cn(C(CN3CCSCC3)c3ccc4sc5ccccc5c4c3)nn2)cc1 (stereo not drawn)	6.25 (≈ 12.2 µM)
Fc1ccc(-c2cn(C(CN3CCCCC3)c3ccc4sc5ccccc5c4c3)nn2)c(Cl)c1 (stereo not drawn)	50 (≈ 102 µM)
O=[N+]([O-])c1ccc(-c2cn(C(CN3CCNCC3)c3ccc4sc5ccccc5c4c3)nn2)cc1 (stereo not drawn)	3.12 (≈ 6.44 µM)
c1ccc(-c2cn(C(CN3CCOCC3)c3ccc4sc5ccccc5c4c3)nn2)cc1 (stereo not drawn)	50 (≈ 113 µM)
CC(C)(C)c1ccc(-c2cn(C(CN3CCN(CCO)CC3)c3ccc4sc5ccccc5c4c3)nn2)cc1 (stereo not drawn)	25 (≈ 46.3 µM)
CCCCc1cn(C(CN2CCOCC2)c2ccc3sc4ccccc4c3c2)nn1 (stereo not drawn)	50 (≈ 119 µM)
Cc1ccc(-c2cn(C(CN3CCOCC3)c3ccc4sc5ccccc5c4c3)nn2)cc1 (stereo not drawn)	25 (≈ 55 µM)
O=[N+]([O-])c1ccc(-c2cn(C(CN3CCN(CCO)CC3)c3ccc4sc5ccccc5c4c3)nn2)cc1 (stereo not drawn)	12.5 (≈ 23.6 µM)
O=[N+]([O-])c1ccc(-c2cn(C(CN3CCOCC3)c3ccc4sc5ccccc5c4c3)nn2)cc1 (stereo not drawn)	50 (≈ 103 µM)

SMILES	MIC [µg/mL]
Fc1ccc(-c2cn(C(CN3CCSCC3)c3ccc4sc5ccccc5c4c3)nn2)c(Cl)c1 (stereo not drawn)	12.5 (≈ 24.6 µM)
CCCCc1cn(C(CN2CCSCC2)c2ccc3sc4ccccc4c3c2)nn1 (stereo not drawn)	25 (≈ 57.3 µM)
OCCN1CCN(CC(c2ccc3sc4ccccc4c3c2)n2cc(-c3ccc(F)cc3Cl)nn2)CC1 (stereo not drawn)	12.5 (≈ 23.3 µM)
c1ccc(-c2cn(C(CN3CCCCC3)c3ccc4sc5ccccc5c4c3)nn2)cc1 (stereo not drawn)	0.78 (≈ 1.78 µM)
CC(C)(C)c1ccc(-c2cn(C(CN3CCCCC3)c3ccc4sc5ccccc5c4c3)nn2)cc1 (stereo not drawn)	3.12 (≈ 6.31 µM)
OCCN1CCN(CC(c2ccc3sc4ccccc4c3c2)n2cc(-c3ccccc3)nn2)CC1 (stereo not drawn)	12.5 (≈ 25.8 µM)
Fc1ccc(-c2cn(C(CN3CCOCC3)c3ccc4sc5ccccc5c4c3)nn2)c(Cl)c1 (stereo not drawn)	25 (≈ 50.7 µM)
O=[N+]([O-])c1ccc(-c2cn(C(CN3CCSCC3)c3ccc4sc5ccccc5c4c3)nn2)cc1 (stereo not drawn)	25 (≈ 49.8 µM)
CC(C)(C)c1ccc(-c2cn(C(CN3CCOCC3)c3ccc4sc5ccccc5c4c3)nn2)cc1 (stereo not drawn)	6.25 (≈ 12.6 µM)
Cc1ccc(-c2cn(C(CN3CCSCC3)c3ccc4sc5ccccc5c4c3)nn2)cc1 (stereo not drawn)	12.5 (≈ 26.6 µM)
CCCCc1cn(C(CN2CCCCC2)c2ccc3sc4ccccc4c3c2)nn1 (stereo not drawn)	0.78 (≈ 1.86 µM)
c1ccc(-c2cn(C(CN3CCSCC3)c3ccc4sc5ccccc5c4c3)nn2)cc1 (stereo not drawn)	50 (≈ 109 µM)
CC(C)(C)c1ccc(-c2cn(C(CN3CCNCC3)c3ccc4sc5ccccc5c4c3)nn2)cc1 (stereo not drawn)	6.25 (≈ 12.6 µM)
CC[C@@H](CO)NCCN[C@@H](CC)CO [ETHAMBUTOL]	3.13 (≈ 15.3 µM)
NNC(=O)c1ccncc1 [ISONIAZID]	0.1 (≈ 0.729 µM)
NC(=O)c1cnccn1 [PYRAZINAMIDE]	50 (≈ 406 µM)
